# Measured values from ChEMBL document CHEMBL4842330, “New nimesulide derivatives with amide/sulfonamide moieties: Selective COX-2 inhibition and antitumor effects” (Eur J Med Chem, 2021).
# Active and inactive are the calls of the source. The calls are words filed in the database; no cut-off is given here.
# Tests used:
# [1] = test system: MCF7; assay: Cytotoxicity against human MCF7 cells assessed as cell viability at 100 uM after 48 hrs by MTT assay relative to control; assay type: functional; conditions: read-out: Activity
# In short: (§1)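 Cells in exponential growth were seeded at 5 × 10⁴ cells/mL, held 24 h at 37 °C, then exposed to compound for 48 h. MTT was added to 1 mg/mL final for 2 h. Formazan was dissolved in DMSO and read at 570 nm, with 620 nm background subtraction. Final DMSO ≤1.0%; viability reported as percentage of control.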
# [2] = test system: HT-29; assay: Cytotoxicity against human HT-29 cells assessed as cell viability at 100 uM after 48 hrs by MTT assay relative to control; assay type: functional; conditions: read-out: Activity; in short: as §1
# [3] = test system: PC-3; assay: Cytotoxicity against human PC-3 cells assessed as cell viability at 100 uM after 48 hrs by MTT assay relative to control; assay type: functional; conditions: read-out: Activity; in short: as §1
# [4] = test system: MCF7; assay: Induction of apoptosis in human MCF7 cells assessed as upregulation of BAX protein expression measured after 24 hrs by Western blot analysis; assay type: functional, cell-based
# In short: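 MCF-7 cells seeded at 1 × 10⁶ cells/mL were exposed to compound for 24 h and lysed in RIPA buffer. Lysates were quantified by BCA, equally loaded, and run on a 12% SDS gel with 4% stacking gel. Blots were probed at 4 °C for BAX, BCL-2 and β-actin, then with HRP secondary, and detected by chemiluminescence. Band densitometry reported as relative change versus control.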
# [5] = test system: HT-29; assay: Cytotoxicity against human HT-29 cells assessed as inhibition of cell growth after 48 hrs by SRB assay; assay type: functional, cell-based; conditions: HT-29, 48 h
# In short: (§2)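 Cells seeded at 5 × 10⁴ cells/mL were held 24 h, then treated 48 h across final concentrations of 0–200 µM. They were fixed with 10% TCA for 1 h at 4 °C and stained with 0.04% SRB for 30 min. Bound dye was washed with 1% acetic acid, solubilised in 10 mM Tris base (pH 10.5) and read at 565 nm. IC50 derived from concentration–response curves.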
# [6] = test system: MCF7; assay: Induction of apoptosis in human MCF7 cells assessed as increase in BAX/Bcl-2 ratio at 10 to 25 uM measured after 24 hrs by Western blot analysis; conditions: dose 10-25 µM
# [7] = test system: MCF7; assay: Inhibition of colony formation in human MCF7 cells assessed as decrease in colonies incubated for 14 days by crystal violet staining based clonogenic assay; assay type: functional, cell-based; conditions: time 14.0 day
# In short: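 MCF-7 cells seeded at 5 × 10² per well were allowed to attach for 24 h. Compound was then applied at increasing concentrations, with medium and compound renewed every 2 days for 14 days. Colonies were fixed in 75% methanol/25% acetic acid for 30 min, stained with 0.5% crystal violet for 30 min, and counted.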
# [8] = test system: MCF7; assay: Cytotoxicity against human MCF7 cells assessed as inhibition of cell growth after 48 hrs by SRB assay; assay type: functional, cell-based; conditions: MCF7, 48 h; in short: as §2
# [9] = test system: MCF7; assay: Induction of apoptosis in human MCF7 cells assessed as downregulation of Bcl-2 protein expression at 10 to 25 uM measured after 24 hrs by Western blot analysis; conditions: dose 10-25 µM
# [10] = test system: PC-3; assay: Cytotoxicity against human PC-3 cells assessed as inhibition of cell growth after 48 hrs by SRB assay; assay type: functional, cell-based; conditions: PC-3, 48 h; in short: as §2
# [11] = test system: HUVEC; assay: Cytotoxicity against human HUVEC cells assessed as inhibition of cell growth after 48 hrs by SRB assay; assay type: cell-based; in short: as §2
# [12] = test system: RAW264.7; assay: Inhibition of LPS-induced NO release in mouse RAW264.7 cells at 20 uM when treated with compound and LPS simultaneously measured after 24 hrs by Griess reagent based assay relative to control; assay type: functional
# In short: (§3)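 RAW264.7 cells were plated at 4 × 10⁵ cells/mL in phenol-free medium and left 24 h. They then received compound together with LPS (1 µg/mL) for 24 h. Nitrite in supernatants was measured by the Griess reaction and normalised to BCA total protein of viable cells. 1400W at 20 µM served as positive control.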
# [13] = molecular target: T1, Prostaglandin G/H synthase 2 (Homo sapiens) (UniProt P35354); assay: Inhibition of human recombinant COX-2 at 1 uM using arachidonic acid as substrate preincubated for 10 mins followed by substrate addition relative to control
# T1 sequence (whole entry): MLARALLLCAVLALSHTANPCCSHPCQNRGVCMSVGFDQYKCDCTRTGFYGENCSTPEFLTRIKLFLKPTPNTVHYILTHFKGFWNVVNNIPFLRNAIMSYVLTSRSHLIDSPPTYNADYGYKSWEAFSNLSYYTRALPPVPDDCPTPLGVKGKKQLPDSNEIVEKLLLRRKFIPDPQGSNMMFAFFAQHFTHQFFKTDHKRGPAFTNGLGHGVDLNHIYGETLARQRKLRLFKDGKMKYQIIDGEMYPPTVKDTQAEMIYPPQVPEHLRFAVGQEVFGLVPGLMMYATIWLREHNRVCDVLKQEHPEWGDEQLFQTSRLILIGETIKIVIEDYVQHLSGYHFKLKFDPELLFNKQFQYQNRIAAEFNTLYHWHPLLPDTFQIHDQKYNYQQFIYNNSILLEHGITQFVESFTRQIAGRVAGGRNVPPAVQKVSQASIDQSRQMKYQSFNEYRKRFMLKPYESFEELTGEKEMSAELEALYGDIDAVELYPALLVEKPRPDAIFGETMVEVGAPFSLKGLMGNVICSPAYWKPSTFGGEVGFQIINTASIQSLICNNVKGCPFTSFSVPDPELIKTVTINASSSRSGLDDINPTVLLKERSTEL
# [14] = Inhibition of LPS-induced TNF alpha mRNA expression in mouse RAW264.7 cells at 20 uM by RT-qPCR analysis relative to control; assay type: functional
# In short: (§4)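 RAW264.7 cells were kept in high-glucose DMEM with 10% FBS. They were treated with compound alongside LPS stimulation. iNOS, TNF-α and IL-1β mRNA were quantified by qPCR using TaqMan probes, with β-actin as housekeeping gene, and expressed relative to LPS control. Final DMSO ≤1.0%.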
# [15] = Inhibition of LPS-induced TNF alpha mRNA expression in mouse RAW264.7 cells at 50 uM by RT-qPCR analysis relative to control; assay type: functional; in short: as §4
# [16] = test system: THP-1; assay: Antiinflammatory activity in LPS-stimulated human THP-1 cells assessed as suppression of PGE2 release at 100 uM incubated for 24 hrs by ELISA relative to control; assay type: functional
# In short: (§5)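 THP-1 monocytes were differentiated with PMA (10 ng/mL, 24 h) and rested 24 h PMA-free. They were then given compound alongside 1 µg/mL LPS for 24 h. PGE₂ in supernatants was measured by ELISA and normalised to the BCA total protein of viable cells. Final DMSO ≤1.0%; at least three independent biological replicates.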
# [17] = test system: THP-1; assay: Antiinflammatory activity in LPS-stimulated human THP-1 cells assessed as suppression of COX-2 mRNA expression at 50 uM incubated for 24 hrs by ELISA relative to control; assay type: functional; conditions: in the assay text read “by qPCR” for “by ELISA”
# In short: (§6)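 THP-1 monocytes plated at 1 × 10⁶ cells/mL, differentiated with 10 ng/mL PMA for 24 h, then rested 24 h in PMA-free medium. Cells were treated with compound and LPS stimulation. COX mRNA was quantified by qPCR with TaqMan probes against β-actin as housekeeping gene. Compound stocks in DMSO, final DMSO ≤1.0%.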
# [18] = test system: THP-1; assay: Antiinflammatory activity in LPS-stimulated human THP-1 cells assessed as suppression of COX-2 mRNA expression at 100 uM incubated for 24 hrs by ELISA relative to control; assay type: functional; conditions: in the assay text read “by qPCR” for “by ELISA”; in short: as §6
# [19] = molecular target: COX-1 (Prostaglandin G/H synthase 1) (Homo sapiens, UniProt P23219); assay: Inhibition of human recombinant COX-1 at 10 uM using arachidonic acid as substrate preincubated for 10 mins followed by substrate addition relative to control; conditions: recombinant COX-1, probe arachidonic acid
# [20] = test system: THP-1; assay: Antiinflammatory activity in LPS-stimulated human THP-1 cells assessed as suppression of PGE2 release at 50 uM incubated for 24 hrs by ELISA relative to control; assay type: functional; in short: as §5
# [21] = Inhibition of LPS-induced IL-1 beta mRNA expression in mouse RAW264.7 cells at 20 uM by RT-qPCR analysis relative to control; assay type: functional; in short: as §4
# [22] = Inhibition of LPS-induced IL-1 beta mRNA expression in mouse RAW264.7 cells at 50 uM by RT-qPCR analysis relative to control; assay type: functional; in short: as §4
# [23] = test system: RAW264.7; assay: Inhibition of LPS-induced NO release in mouse RAW264.7 cells at 50 uM when treated with compound and LPS simultaneously measured after 24 hrs by Griess reagent based assay relative to control; assay type: functional; in short: as §3
# Sequence of COX-1 (Prostaglandin G/H synthase 1) (P23219 whole entry): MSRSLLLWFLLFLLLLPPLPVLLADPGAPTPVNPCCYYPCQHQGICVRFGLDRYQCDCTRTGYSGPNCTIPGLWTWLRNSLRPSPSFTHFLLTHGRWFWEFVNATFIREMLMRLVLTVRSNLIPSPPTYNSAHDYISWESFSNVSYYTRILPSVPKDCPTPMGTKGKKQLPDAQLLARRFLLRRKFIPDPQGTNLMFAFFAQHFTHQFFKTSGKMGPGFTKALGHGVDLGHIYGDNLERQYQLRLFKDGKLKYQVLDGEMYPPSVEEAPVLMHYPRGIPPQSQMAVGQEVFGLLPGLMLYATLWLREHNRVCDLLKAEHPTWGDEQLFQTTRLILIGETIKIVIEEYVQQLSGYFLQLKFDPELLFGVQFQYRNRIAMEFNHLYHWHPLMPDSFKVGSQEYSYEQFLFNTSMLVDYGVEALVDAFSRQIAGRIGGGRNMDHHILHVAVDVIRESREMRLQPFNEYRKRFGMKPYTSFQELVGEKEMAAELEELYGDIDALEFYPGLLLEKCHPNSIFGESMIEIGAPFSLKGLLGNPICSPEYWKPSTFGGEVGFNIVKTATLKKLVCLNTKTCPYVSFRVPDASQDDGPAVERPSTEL
Compound,viability at 100 µM [1] [%],viability at 100 µM [2] [%],viability at 100 µM [3] [%],other results
CC(C)Oc1cc(NS(=O)(=O)c2ccc(F)cc2)ccc1NS(C)(=O)=O,130,92.9,75.5,–
CCOc1cc(NS(=O)(=O)c2cccc([N+](=O)[O-])c2)ccc1NS(C)(=O)=O,127,116,75.5,–
CCOc1cc(NS(=O)(=O)c2ccccc2[N+](=O)[O-])ccc1NS(C)(=O)=O,139,133,77.9,–
CCOc1cc(NC(=O)c2ccc(F)cc2)ccc1NS(C)(=O)=O,64.4,80.1,90,–
COc1ccc(S(=O)(=O)Nc2ccc(NS(C)(=O)=O)c(OC(C)C)c2)cc1,130,102,68.6,–
CS(=O)(=O)Nc1ccc(NC(=O)c2ccc(F)cc2)cc1Oc1ccccc1,22.2,33.1,24.8,Activity [4]: Dose-Dependent Effect; IC50 [5]: 9.24 µM; Activity [6]: Active; inhibition [7]: Dose-Dependent Effect; IC50 [8]: 11.3 µM; Activity [9]: Active; IC50 [10]: > 100 µM; IC50 [11]: > 200 µM
COc1cccc2c1C(=O)c1c(O)c3c(c(O)c1C2=O)C[C@@](O)(C(=O)CO)C[C@@H]3O[C@H]1C[C@H](N)[C@H](O)[C@H](C)O1 [DOXORUBICIN],14.1,21,11.8,IC50 [5]: 0.15 µM; IC50 [8]: 0.16 µM; IC50 [10]: 16.9 µM; IC50 [11]: 0.1 µM
CCOc1cc(NC(=O)c2ccccc2[N+](=O)[O-])ccc1NS(C)(=O)=O,122,112,100,–
COc1ccc(C(=O)Nc2ccc(NS(C)(=O)=O)c(OC(C)C)c2)c([N+](=O)[O-])c1,63.5,111,94.2,–
CC(C)Oc1cc(NC(=O)c2ccc([N+](=O)[O-])cc2)ccc1NS(C)(=O)=O,101,124,81,–
CS(=O)(=O)Nc1ccc(NC(=O)c2ccc(C(N)=O)cc2)cc1Oc1ccccc1,53.1,64.4,88.7,–
CCOc1cc(NC(=O)c2cccc([N+](=O)[O-])c2)ccc1NS(C)(=O)=O,90.8,70.4,90.2,–
CC(C)Oc1cc(NC(=O)c2ccc(C(N)=O)cc2)ccc1NS(C)(=O)=O,61.9,79.4,49.8,–
CC(C)Oc1cc(NS(=O)(=O)c2ccc([N+](=O)[O-])cc2)ccc1NS(C)(=O)=O,57.9,75.4,91.4,–
CCOc1cc(NC(=O)c2ccc([N+](=O)[O-])cc2)ccc1NS(C)(=O)=O,116,114,84.8,–
CCOc1cc(NS(=O)(=O)c2ccc([N+](=O)[O-])cc2)ccc1NS(C)(=O)=O,119,118,65.7,inhibition at 20 µM [12]: 40.7%; inhibition [13]: 88%; inhibition at 20 µM [14]: 46%; inhibition at 50 µM [15]: 22%; Activity [16]: 44%; Activity [17]: 47%; Activity [18]: 60%; inhibition at 10 µM [19]: 21%; Activity [20]: 77%; inhibition at 20 µM [21]: 39%; inhibition at 50 µM [22]: 22%; inhibition at 50 µM [23]: 68%
COc1ccc(C(=O)Nc2ccc(NS(C)(=O)=O)c(OC(C)C)c2)cc1,153,67.9,65.8,–
